Data: paper PMC9939360 (Acta Pharmaceutica Sinica. B, 2022)
Read-outs that look alike come from different tables or passages of the source. Marks after values point to notes of the source that are not given here.

Assays:
hM4 mAChR [1] = molecular target: T1, hM4 mAChR (Homo sapiens, UniProt P08173); assay type: binding; settings: for LogαACh (logarithm of the binding cooperativity factor between M4-PAMs and ACh): CHO cells stably expressing hM4, mean ± SEM
T1 sequence (P08173 1-479): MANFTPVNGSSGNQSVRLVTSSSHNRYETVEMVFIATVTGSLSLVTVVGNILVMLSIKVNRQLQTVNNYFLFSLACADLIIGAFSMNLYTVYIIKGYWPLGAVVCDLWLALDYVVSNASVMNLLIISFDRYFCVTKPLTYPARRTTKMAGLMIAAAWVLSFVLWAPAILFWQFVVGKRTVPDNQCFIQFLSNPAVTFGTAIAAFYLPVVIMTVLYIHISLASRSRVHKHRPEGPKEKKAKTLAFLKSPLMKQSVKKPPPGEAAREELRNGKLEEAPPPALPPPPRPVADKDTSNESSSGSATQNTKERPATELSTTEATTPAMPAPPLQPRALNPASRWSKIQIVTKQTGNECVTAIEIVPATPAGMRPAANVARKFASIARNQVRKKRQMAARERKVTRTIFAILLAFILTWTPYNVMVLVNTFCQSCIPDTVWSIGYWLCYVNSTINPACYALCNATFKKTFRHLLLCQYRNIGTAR
In short: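 Intact FlpIn CHO cells stably expressing human M4 were grown in DMEM/5% FBS, plated at 20,000 per well and grown overnight at 37 °C. After PBS washes, cells were incubated with an ACh concentration series, with or without increasing test compound concentrations, plus [3H]-NMS (~0.1 nmol/L). Atropine (10 μmol/L) defined nonspecific binding. Cells were washed with ice-cold 0.9% NaCl and counted by scintillation. KB and α came from an allosteric ternary complex model fit.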

hM4 mAChR [2] = molecular target: T1, hM4 mAChR; experiment: [35S]-GTPγS binding assay with ACh, operational model of allosterism; assay type: biochemical; settings: mean ± SEM; for LogβACh (logarithm of the activation cooperativity factors between ACh and M4-PAMs): determined by subtracting (α) from the (αβ) parameters; for LogαβACh (logarithm of the operational functional cooperativity factors between ACh and M4-PAMs) / Logτ (logarithm of the operational efficacy parameter of M4-PAMs as allosteric agonists): hM4 membranes
In short: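 Membranes from FlpInCHO cells stably expressing wild-type human M4, 15 μg per assay, preincubated 60 min at 30 °C with 10 μmol/L GDP and ACh (10 nmol/L–10 mmol/L), with or without M4-PAMs (0.1–10 μmol/L). [35S]GTPγS (1 nmol/L, as added) then given for 30 min at 30 °C. Bound label collected on GF/B filters and counted by scintillation. Data fitted to an operational model of allosterism and agonism.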

M1, M2, M3 and M5 = experiment: Tango assay, selectivity over other muscarinic subtypes; assay type: cell-based
In short: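 HEK293 cells stably carrying a tTA-dependent luciferase reporter and a β-arrestin2–TEV fusion were kept in DMEM/10% FBS with puromycin and hygromycin B at 37 °C, 5% CO2. They were transfected, then replated on day 3 at 15,000–20,000 cells/well on poly-L-lysine. On day 4 test compound was added in HEPES/1× HBSS buffer, pH 7.4. On day 5, Bright-Glo luminescence was read after 15–20 min at room temperature (RLU). Carbachol served as reference agonist.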

M4 [3] = settings: rhesus monkeys; cited from earlier work
M4 [4] = settings: humans; cited from earlier work

Row | Kb (hM4 mAChR [1]) [nM] | LogαACh (logarithm of the binding cooperativity factor between M4-PAMs and ACh) (hM4 mAChR [1]) | LogβACh (logarithm of the activation cooperativity factors between ACh and M4-PAMs) (hM4 mAChR [2]) | LogαβACh (logarithm of the operational functional cooperativity factors between ACh and M4-PAMs) (hM4 mAChR [2]) | Logτ (logarithm of the operational efficacy parameter of M4-PAMs as allosteric agonists) (hM4 mAChR [2]) | selectivity over other muscarinic acetylcholine receptor subtypes (M1, M2, M3 and M5) | Structure (SMILES) | peak striatal SUV (M4 [3]) | peak striatal SUV (M4 [4])
1 | 398 | 1.4 ± 0.1 | 1.1 ± 0.2 | 2.5 ± 0.1 ^f | 0.5 ± 0.0 | selective | N#Cc1ccc(-c2cnn(CC3CCCC3)c2)c(-c2ccc3c(c2)C(=O)N(CCF)C3)n1 [Compound 12, 5-(1-(cyclopentylmethyl)-1H-pyrazol-4-yl)-6-(2-(2-fluoroethyl)-3-oxoisoindolin-5-yl)picolinonitrile] |  | 
2 | 398 | 1.6 ± 0.2 | 0.8 ± 0.2 | 2.4 ± 0.2 ^f | 0.6 ± 0.0 |  | N#Cc1ccc(-c2cnn(CC3CCCC3)c2)c(-c2ccc3c(c2)C(=O)N(CCCF)C3)n1 [Compound 13, 5-(1-(cyclopentylmethyl)-1H-pyrazol-4-yl)-6-(2-(3-fluoropropyl)-3-oxoisoindolin-5-yl)picolinonitrile] |  | 

Second part, the molecule before the results:

Row | Structure (SMILES) | Kb (hM4 mAChR [1]) [nM] | LogαACh (logarithm of the binding cooperativity factor between M4-PAMs and ACh) (hM4 mAChR [1]) | LogβACh (logarithm of the activation cooperativity factors between ACh and M4-PAMs) (hM4 mAChR [2]) | LogαβACh (logarithm of the operational functional cooperativity factors between ACh and M4-PAMs) (hM4 mAChR [2]) | Logτ (logarithm of the operational efficacy parameter of M4-PAMs as allosteric agonists) (hM4 mAChR [2]) | selectivity over other muscarinic acetylcholine receptor subtypes (M1, M2, M3 and M5) | peak striatal SUV (M4 [3]) | peak striatal SUV (M4 [4])
3 | CN1Cc2ccc(-c3nc(C#N)ccc3-c3cnn(CC4CCCC4)c3)cc2C1=O [Compound 8, 5-(1-(cyclopentylmethyl)-1H-pyrazol-4-yl)-6-(2-methyl-3-oxoisoindolin-5-yl)picolinonitrile] | 398 | 1.7 ± 0.3 | 0.1 ± 0.3 | 1.9 ± 0.2 | 0.3 ± 0.0 |  |  | 
4 | Cc1ccc(-c2cnn(CC3CCCC3)c2)c(-c2ccc3c(c2)C(=O)N(C)C3)n1 [Compound 10, 6-(3-(1-(cyclopentylmethyl)-1H-pyrazol-4-yl)-6-methylpyridin-2-yl)-2-methylisoindolin-1-one] | 316 | 1.6 ± 0.2 | 0.4 ± 0.2 | 2.0 ± 0.2 | 0.7 ± 0.0 |  |  | 
5 | Cc1ccc(-c2cnn(CC3CCCC3)c2)c(-c2ccc3c(c2)C(=O)NC3)n1 [Compound 11, 6-(3-(1-(cyclopentylmethyl)-1H-pyrazol-4-yl)-6-methylpyridin-2-yl)isoindolin-1-one] | 501 | 1.4 ± 0.2 | 0.5 ± 0.3 | 1.9 ± 0.2 | 0.5 ± 0.0 |  |  | 
6 | CC1(Cn2cc(-c3ccc(C#N)nc3-c3ccc4c(c3)C(=O)N([11CH3])C4)cn2)CCCC1 [[^11C]MK-6884] |  |  |  |  |  |  | ca. 1.2 | ca. 2.5
